Screening data (PubChem BioAssay)
Hits are enriched below; roughly 3.6% of the tested compounds scored in any of these assays.
SR-BI HDL uptake: inhibitors of mouse SR-BI mediated HDL lipid uptake; ldlA[mSR-BI] CHO cells, DiI-HDL uptake fluorescence, 3 h; inhibition, % at 12.5 µM; 0.96% of 320,000 active; AID 488896;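 active = mean replicate inhibition of at least 70% and a set share of replicates each scoring 70 or more; inconclusive = meets just one of the two criteria; inactive = fails both criteria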
Target sequence (Q61009 whole entry, looked up): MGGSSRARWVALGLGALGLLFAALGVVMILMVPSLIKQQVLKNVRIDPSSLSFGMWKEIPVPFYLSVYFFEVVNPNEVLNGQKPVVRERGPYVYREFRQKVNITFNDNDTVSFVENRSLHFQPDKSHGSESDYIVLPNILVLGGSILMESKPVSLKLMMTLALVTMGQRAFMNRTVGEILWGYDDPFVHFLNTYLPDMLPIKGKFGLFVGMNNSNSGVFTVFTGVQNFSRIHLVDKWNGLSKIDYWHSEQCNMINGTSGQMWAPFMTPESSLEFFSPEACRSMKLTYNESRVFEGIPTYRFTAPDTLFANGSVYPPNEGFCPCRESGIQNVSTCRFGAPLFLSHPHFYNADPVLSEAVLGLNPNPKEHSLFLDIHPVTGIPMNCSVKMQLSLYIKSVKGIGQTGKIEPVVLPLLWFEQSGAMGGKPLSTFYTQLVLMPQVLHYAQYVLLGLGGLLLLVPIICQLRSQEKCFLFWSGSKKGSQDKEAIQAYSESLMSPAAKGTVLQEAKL
Wnt bcat act: activators of Wnt/beta-catenin signaling | activation, % at 9.35 µM | Wnt/beta-catenin reporter cell assay, activator, plate reader | 1.2% of 300,000 active | AID 743398; in the data active = activation above about 30%, passing the limit was not always enough; inconclusive = no clear call, values can overlap the other calls
MITF act: activators of MITF-driven TRPM1 promoter activity in SK-MEL-5 cells; AID 588334; 0.75% of 300,000 active; SK-MEL-5 TRPM1-promoter luciferase, 24 h; % of positive control, neutral wells = 0; activation, % at 12.5 µM;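 active = mean activation of at least 80% with every replicate also reaching 80%; inconclusive = mean reaches 80% but some replicate falls short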
SR-BI uptake up: enhances SR-BI lipid uptake from DiI-HDL | activation, % at 12.5 µM | 0.096% of 320,000 active | CHO ldlA[mSR-BI] cells, DiI-HDL uptake fluorescence, 3 h; 100 = double the neutral-control signal;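 active = mean replicate activation of at least 60% and every replicate at or above 60%; inconclusive = mean or all-replicate condition met, but not both; inactive = mean below 60% and not all replicates reaching 60%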
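Material – SR-BI-overexpressing, LDLR-lacking CHO cells · Medium – BSA-supplemented, HEPES-buffered Ham's F12, pH 7.4 · Doses – single concentration · Times – compound with DiI-HDL co-incubation, 3 h at 37 °C · Measured by – bottom-read fluorescence, 550/595 nm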
HSF-1 act: increases HSF-1 driven luciferase reporter signal. NIH3T3-HGL HSF-1 luciferase reporter, MG132, 8 h; 100% = twice DMSO control signal. activation, % at 9 µM. 1.7% of 300,000 active. AID 504408;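 active = mean replicate activation of at least 50% with a set share of replicates each reaching 50%; inconclusive = only one of those two conditions met; inactive = mean below 50% and too few replicates reaching it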
Large screens that a line does not name were inactive.

O=[N+]([O-])c1ccc(COc2cccc(CN3CCCCC3)c2)cc1	none (no result: HSF-1 act)
COc1ccc(C(=O)C[C@@H]2OC[C@H](Cc3ccccc3)N2S(=O)(=O)c2ccc(C)cc2)cc1OC	none (no result: SR-BI HDL uptake, MITF act, SR-BI uptake up, HSF-1 act)
O=C(COC(=O)c1ccccc1SCC(=O)NC1CCS(=O)(=O)C1)NC1CCS(=O)(=O)C1 (configuration not stated)	none (no result: Wnt bcat act)
Cc1ccccc1NS(=O)(=O)c1ccc2c(c1)NC(=O)CO2	HSF-1 act 61
O=C(NC(=S)Nc1cccnc1)c1cc2ccccc2o1	MITF act inconclusive, HSF-1 act 59
C[C@H]1CN[C@H](CCO)/C1=C\c1ccccc1	none (no result: HSF-1 act)
O=C(Nc1ccon1)c1ccc(Br)s1	none
CCOC(=O)C1(Cc2ccccc2C#N)CCCCC1=O (configuration not stated)	none (no result: HSF-1 act)
CNc1nc(SC(C)C(=O)Nc2ccc(Cl)c(Cl)c2)nc(N2CCOCC2)n1 (configuration not stated)	HSF-1 act 68
CCCN1CCC(=O)NC1=S	none (no result: HSF-1 act)
CCOc1cccc(C(=O)Nc2ccc(N3CCCC3)cc2)c1	SR-BI HDL uptake 75 (no result: MITF act)
COc1ccccc1NC(=O)CN1CCN(CC(=O)Nc2ccccc2Cl)CC1	HSF-1 act 242.6
c1ccc2nc(-c3ccc(-n4ccnc4)cc3)ccc2c1	Wnt bcat act 48.5
CCOC(=O)N[C@H](C(=O)N1CCC[C@H]1C(=O)NCCc1ccccc1Cl)C1CCCCC1	none (no result: SR-BI HDL uptake, MITF act, SR-BI uptake up, HSF-1 act)
O=C(Nc1ccccc1NC(=O)c1csnn1)c1csnn1	none (no result: MITF act)
O=C(COc1ccc([N+](=O)[O-])cc1Cl)N1CCc2ccccc21	Wnt bcat act 41.7, MITF act 119.3 (no result: HSF-1 act)
COc1ccccc1C(=O)NNC(=O)c1ccccc1[N+](=O)[O-]	none
COc1ccc(C(=O)N2CCC[C@@H]2C(=O)N2CCC[C@@H]2C(=O)NCc2ccccc2)cc1F	none (no result: SR-BI HDL uptake, MITF act, SR-BI uptake up, HSF-1 act)
CCOC(=O)c1ccccc1N/C=C/C(=O)c1ccccc1	Wnt bcat act 54.4
CCOc1cc([N+](=O)[O-])cc(/C=C2/NC(=O)N(Cc3ccccc3F)C2=O)c1O	HSF-1 act 135
CCc1ccc(C(=O)N/N=C(\C)c2cccnc2)s1	MITF act 109
CN(C)c1cccc(/C=C(\C#N)c2ccccc2)c1	HSF-1 act 63
Cc1ccc2[nH]c(C)c(/C=N/Nc3nc4ccccc4s3)c2c1	SR-BI HDL uptake 122.3 (no result: MITF act)
Cc1ccc(C(=O)NCCc2ccc(F)cc2)s1	Wnt bcat act 42, MITF act 89
Clc1ccc(-c2cc(-c3ccccc3)on2)cc1	Wnt bcat act 54, MITF act inconclusive (no result: HSF-1 act)
Cc1ccc(Nc2nc3ccccc3s2)c(C)c1	HSF-1 act 66 (no result: Wnt bcat act)
O=C(CCCCCN1C(=O)c2ccccc2C1=O)Nc1ccc2c(c1)OCCO2	none
O=C1C[C@@H]2c3c(cccc3CN1Cc1ccccc1Br)C[C@@H](O)[C@H]2O	none (no result: HSF-1 act)
O=C(N/N=C/c1ccc([N+](=O)[O-])o1)c1ccccc1-n1cccc1	none
COc1ccc(CNc2ccc(Br)cc2)cc1	Wnt bcat act 43
COc1ccc(NC(=O)/C(C#N)=C/c2c(C)nn(-c3ccc(F)cc3)c2Cl)cc1Cl	SR-BI HDL uptake 71
CCCCN1C(=O)/C(=C2\SC(N3CCCCC3)=NC2=O)c2ccccc21	MITF act 107.2, HSF-1 act 51.4
COc1ccc(C(=O)N/C(=C/c2cccs2)C(=O)N2CCN(C)CC2)cc1	none (no result: SR-BI HDL uptake, MITF act, SR-BI uptake up, HSF-1 act)
C(#Cc1ccccc1)Cn1nnc2ccccc21	MITF act 86 (no result: Wnt bcat act)
CCC(=O)Nc1ccc2c(c1)C(=O)c1ccccc1C2=O	none (no result: Wnt bcat act)
CCOC(=O)C1=NN(C(=O)c2cccc(Br)c2)C(O)(C(C)(C)C)C1 (configuration not stated)	none (no result: SR-BI HDL uptake, Wnt bcat act, MITF act, SR-BI uptake up)
Cc1ccc(CN(C)C(=O)c2ccc(S(=O)(=O)N3CCCCCC3)cc2)o1	Wnt bcat act 36 (no result: HSF-1 act)
Oc1ccc2ccccc2c1C=NCc1ccccc1	none (no result: SR-BI HDL uptake, SR-BI uptake up, HSF-1 act)
CCOc1cc(C=O)ccc1OCCCN1C(=O)NC(C)(C)C1=O	none (no result: Wnt bcat act)
COc1ccccc1CCn1cnc(-c2ccc(OC)c(OC)c2)c1CC(C)C	none (no result: SR-BI HDL uptake, MITF act, SR-BI uptake up, HSF-1 act)
Cc1ccc(CNC(=O)CSc2nc3ccsc3c(=O)n2Cc2ccccn2)cc1	Wnt bcat act 34
Cc1ccccc1Oc1cc(NC(=O)Cn2cnc([N+](=O)[O-])c2)cc([N+](=O)[O-])c1	HSF-1 act 75
COc1ccc(-c2ccc3c(n2)CCCN3Cc2ccccc2C(F)(F)F)cc1	Wnt bcat act 38.0 (no result: SR-BI HDL uptake, MITF act, SR-BI uptake up, HSF-1 act)
COc1ccc(-c2cccc(-c3cc(=O)oc4ccc(C(C)(C)C)cc34)c2)cc1	none (no result: HSF-1 act)
O=[N+]([O-])c1ccc2c(c1Nc1ccccc1)=NC1(CCCCC1)N=2	none (no result: Wnt bcat act)
O=C(COC(=O)[C@H](Cc1c[nH]c2ccccc12)NC(=O)c1ccc(Cl)cc1)Nc1ccc2c(c1)OCO2	none (no result: Wnt bcat act)
